pIC50: −log10 of the molar value. Calls of active or inactive are those of the source. The calls are words filed in the database; no cut-off is given here.
What was measured:
[1] = target: DNA topoisomerase 2-alpha (Homo sapiens) (UniProt P11388); experiment: Inhibition of DNA topoisomerase 2 (unknown origin)-mediated relaxation of supercoiled pHOT DNA after 30 to 45 mins by agarose gel electrophoresis
Procedure, shortened: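 Supercoiled pHOT DNA (125 ng) with compound in buffer stated as 0.5 M Tris-HCl pH 8.0, 1.5 M NaCl, 100 mM MgCl2, 5 mM DTT, 300 μg/mL BSA, 20 mM ATP, at 37 °C. Methods state 6 units topo II, figure legend 5 units; 30−45 min, SDS stop. Products run on 1% agarose and stained with ethidium bromide.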

[2] = target: T1, DNA topoisomerase 1 (Homo sapiens) (UniProt P11387); experiment: Inhibition of DNA topoisomerase 1 (unknown origin)-mediated relaxation of supercoiled pHOT DNA at 25 to 200 uM after 30 to 45 mins by agarose gel electrophoresis
T1 sequence (whole entry): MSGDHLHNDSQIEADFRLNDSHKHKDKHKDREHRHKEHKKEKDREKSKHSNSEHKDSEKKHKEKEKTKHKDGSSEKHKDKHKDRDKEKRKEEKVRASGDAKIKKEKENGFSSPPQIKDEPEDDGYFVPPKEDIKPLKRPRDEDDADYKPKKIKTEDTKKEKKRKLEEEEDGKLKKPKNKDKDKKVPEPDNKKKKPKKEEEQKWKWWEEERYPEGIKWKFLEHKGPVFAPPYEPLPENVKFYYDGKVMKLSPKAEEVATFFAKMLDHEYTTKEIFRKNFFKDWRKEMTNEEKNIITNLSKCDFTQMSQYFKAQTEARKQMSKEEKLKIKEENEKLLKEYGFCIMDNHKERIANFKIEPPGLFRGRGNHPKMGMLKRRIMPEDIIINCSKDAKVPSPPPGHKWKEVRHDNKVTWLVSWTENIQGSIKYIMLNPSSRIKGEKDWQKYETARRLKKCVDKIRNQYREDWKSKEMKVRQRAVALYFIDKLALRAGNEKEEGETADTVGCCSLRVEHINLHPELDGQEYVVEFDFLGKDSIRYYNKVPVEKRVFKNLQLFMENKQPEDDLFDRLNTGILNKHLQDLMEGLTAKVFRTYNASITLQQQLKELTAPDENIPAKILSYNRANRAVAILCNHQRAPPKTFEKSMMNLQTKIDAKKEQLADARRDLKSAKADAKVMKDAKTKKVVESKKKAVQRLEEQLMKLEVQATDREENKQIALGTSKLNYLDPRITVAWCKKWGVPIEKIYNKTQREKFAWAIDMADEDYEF
Procedure, shortened: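 Supercoiled pHOT DNA (200 ng) and compound in 10 mM Tris-HCl pH 7.9 with 1 mM EDTA at 37 °C. Reaction started with 1 unit topo I, run 30−45 min, stopped with 10% SDS. Products separated on 1% agarose at 50 V for 90 min and stained with ethidium bromide.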

HT-29 = experiment: Cytotoxicity against human HT-29 cells after 72 hrs by Alamar blue assay; assay type: functional, cell-based; settings: HT-29, 72 h
Procedure, shortened: (§1)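 Cells exposed to compound for 72 h, then Alamar blue added with a further 10−12 h at 37 °C and a spectrophotometric read. IC50 from six or seven concentrations by median-effect analysis; mean ± STDEV, n = 3. CL141T is a line derived from a patient lung tumor passaged as a SCID mouse xenograft.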

NCI-H460 [3] = experiment: Induction of apoptosis in human H460 cells assessed as increase in cleaved PARP expression at IC50 after 24 to 72 hrs by Western blotting analysis; assay type: functional, cell-based
Procedure, shortened: (§2)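 H460 cells treated at IC50 for 24 and 72 h. Lysate proteins separated by SDS-PAGE and blotted to nitrocellulose, blocked in 5% milk/PBST. Primary antibodies to caspase-3, caspase-7, PARP (full-length and cleaved) and β-actin applied for 1 h at room temperature or overnight at 4 °C; HRP secondary with ECL detection.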

NCI-H460 [4] = experiment: Induction of apoptosis in human H460 cells assessed as increase in apoptotic cells at IC50 after 24 hrs by annexin V-FITC/propidium iodide staining-based FACS flow cytometric analysis (reference value: 4.1%); assay type: functional
[5] = Cell cycle arrest in human CL141T cells assessed as accumulation at S phase at 1 x IC50 to 2 x IC50 after 24 hrs by propidium iodide staining-based FACS flow cytometric analysis; assay type: functional
Procedure, shortened: (§3)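 CL141T cells treated at 0.5-, 1- and 2-fold IC50 for 24, 48 and 72 h. Cells fixed in ice-cold 70% EtOH, then stained with 4 μg/mL propidium iodide in PBS with 1% Triton X-100 and 0.1 mg/mL RNase A. Phase distribution from flow cytometry DNA histograms; sub-G1 fraction scored as well.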

[6] = Cytotoxicity against human H460 cells after 72 hrs by Alamar blue assay; assay type: functional, cell-based; settings: NCI-H460, 72 h; procedure, shortened: as §1
[7] = Cell cycle arrest in human CL141T cells assessed as accumulation at S phase at 0.5 x IC50 after 24 hrs by propidium iodide staining-based FACS flow cytometric analysis; assay type: functional; procedure, shortened: as §3
[8] = Cell cycle arrest in human CL141T cells assessed as accumulation at sub-G1 phase at 0.5 x IC50 to 2 x IC50 after 72 hrs by propidium iodide staining-based FACS flow cytometric analysis; assay type: functional; procedure, shortened: as §3
NCI-H460 [9] = experiment: Induction of apoptosis in human H460 cells assessed as increase in cleaved caspase 3 expression at IC50 after 24 to 72 hrs by Western blotting analysis; assay type: functional, cell-based; procedure, shortened: as §2
[10] = Cytotoxicity against human HEL299 cells; assay type: cell-based; settings: HEL 299
[11] = Cell cycle arrest in human CL141T cells assessed as accumulation at G2/M phase at 2 x IC50 after 24 hrs by propidium iodide staining-based FACS flow cytometric analysis; assay type: functional; procedure, shortened: as §3
[12] = Cytotoxicity against human MES-SA/Dx5 cells after 72 hrs by Presto Blue assay; assay type: functional, cell-based; settings: MES-SA/Dx5, 72 h
Procedure, shortened: (§4)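 MES-SA and doxorubicin-resistant MES-SA/dx5 cells exposed for 72 h, then PrestoBlue added for 3 h at 37 °C, absorbance read at 570 and 600 nm. IC50 by median-effect analysis of six or seven concentrations; mean ± STDEV of three to six independent experiments.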

A549 = experiment: Antitumor activity against human A549 cells xenografted in nude mouse assessed as tumor growth inhibition at 25 mg/kg, iv qd administered 4 days measured on day 20 relative to vehicle-treated control; assay type: functional; settings: read-out: TGI
[13] = Cytotoxicity against human CL141T cells after 72 hrs by Alamar blue assay; assay type: functional, cell-based; procedure, shortened: as §1
[14] = Cytotoxicity against human KB-VIN10 cells after 72 hrs by Alamar blue assay; settings: KB-VIN10, 72 h
HCT-116 = experiment: Cytotoxicity against human HCT116 cells after 72 hrs by Alamar blue assay; assay type: functional, cell-based; settings: HCT-116, 72 h; procedure, shortened: as §1
[15] = Cytotoxicity against human MES-SA cells after 72 hrs by Presto Blue assay; assay type: functional, cell-based; procedure, shortened: as §4
Mus musculus = experiment: Toxicity in nude mouse xenografted with human HT-29 cells assessed as body weight loss at 25 mg/kg, iv qd administered 4 days measured for 20 days; assay type: organism-based; set-up: dose 25 mg/kg, route intravenous; settings: in vivo, 480 h
[16] = Cytotoxicity against human OECM1 cells after 72 hrs by Alamar blue assay; assay type: functional, cell-based; settings: OECM1, 72 h; procedure, shortened: as §1

Chain of DNA topoisomerase 2-alpha (Homo sapiens) (P11388 whole entry): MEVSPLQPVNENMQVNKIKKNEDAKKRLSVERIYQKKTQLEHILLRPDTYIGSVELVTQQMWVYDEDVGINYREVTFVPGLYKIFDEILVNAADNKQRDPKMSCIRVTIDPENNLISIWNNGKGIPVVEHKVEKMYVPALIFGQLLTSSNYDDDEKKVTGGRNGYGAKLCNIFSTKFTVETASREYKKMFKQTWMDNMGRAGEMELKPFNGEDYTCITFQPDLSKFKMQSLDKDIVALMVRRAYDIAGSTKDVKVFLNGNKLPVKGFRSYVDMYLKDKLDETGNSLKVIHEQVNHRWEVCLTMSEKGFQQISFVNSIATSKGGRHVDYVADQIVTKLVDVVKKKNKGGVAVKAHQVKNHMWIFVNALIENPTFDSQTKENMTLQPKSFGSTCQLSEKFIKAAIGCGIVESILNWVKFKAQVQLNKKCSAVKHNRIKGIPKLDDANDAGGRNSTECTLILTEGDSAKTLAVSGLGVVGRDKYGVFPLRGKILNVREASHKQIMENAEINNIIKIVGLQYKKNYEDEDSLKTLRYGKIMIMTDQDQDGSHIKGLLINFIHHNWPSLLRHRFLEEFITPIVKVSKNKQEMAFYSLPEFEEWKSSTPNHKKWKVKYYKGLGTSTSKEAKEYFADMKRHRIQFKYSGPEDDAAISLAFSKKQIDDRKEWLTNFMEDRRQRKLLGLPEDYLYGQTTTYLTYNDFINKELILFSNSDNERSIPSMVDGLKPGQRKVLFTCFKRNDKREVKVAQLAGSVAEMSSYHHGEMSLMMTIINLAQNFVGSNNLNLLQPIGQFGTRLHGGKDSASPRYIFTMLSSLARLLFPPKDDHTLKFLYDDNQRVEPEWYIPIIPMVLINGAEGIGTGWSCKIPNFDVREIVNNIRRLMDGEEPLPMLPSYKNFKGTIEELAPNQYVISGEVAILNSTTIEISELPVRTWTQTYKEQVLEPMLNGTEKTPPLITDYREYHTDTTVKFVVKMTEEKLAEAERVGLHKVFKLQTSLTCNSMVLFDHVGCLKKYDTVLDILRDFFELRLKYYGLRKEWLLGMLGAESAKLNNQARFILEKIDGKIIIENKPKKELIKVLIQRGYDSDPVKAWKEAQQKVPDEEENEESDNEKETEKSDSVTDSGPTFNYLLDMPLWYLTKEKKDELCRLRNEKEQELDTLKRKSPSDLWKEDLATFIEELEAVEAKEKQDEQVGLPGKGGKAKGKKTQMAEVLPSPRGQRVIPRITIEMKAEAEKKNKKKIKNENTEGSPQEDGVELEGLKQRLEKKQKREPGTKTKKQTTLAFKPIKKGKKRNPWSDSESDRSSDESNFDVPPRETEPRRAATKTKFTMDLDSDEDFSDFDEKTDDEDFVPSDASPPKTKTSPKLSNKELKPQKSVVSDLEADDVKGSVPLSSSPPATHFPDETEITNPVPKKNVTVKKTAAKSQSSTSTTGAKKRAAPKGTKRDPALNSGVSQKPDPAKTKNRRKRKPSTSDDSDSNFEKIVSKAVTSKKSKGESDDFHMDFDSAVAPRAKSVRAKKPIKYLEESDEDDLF

Cc1c(CO)c(CO)c2n1Cc1c(c3ccccc3n1C)C2
inhibition [1]: Dose-dependent effect
inhibition [2]: Active
pIC50 (HT-29): 5.47
Activity (NCI-H460 [3]): Active
Activity (NCI-H460 [4]): 15.09%
Activity [5]: Active
pIC50 [6]: 6.42
Activity [7]: Active
Activity [8]: Active
Activity (NCI-H460 [9]): Active
pIC50 [10]: 5.55
Activity [11]: inactive
pIC50 [12]: 6.92
inhibition in vivo at 25 mg/kg (A549): 50%
pIC50 [13]: 6.29
pIC50 [14]: 5.88
pIC50 (HCT-116): 6.00
pIC50 [15]: 6.62
Activity (Mus musculus): Toxic
pIC50 [16]: 6.02
